Measured values published in ChEMBL document CHEMBL1139454, “NMR structural characterization of peptide inhibitors bound to the Hepatitis C virus NS3 protease: design of a new P2 substituent” (J Med Chem, 2004).
Non-standard residues stand in square brackets, D forms with d. Residues, ends and D or L forms follow the SMILES beside them. Nva = CCC[C@H](N)C(=O)O

Experiments:
NS3 = NS3 (Hepatitis C virus, UniProt A3EZJ3); assay: Inhibitory activity against hepatitis C virus NS3 protease; set-up: species or system Hepacivirus hominis
Chain of NS3 (A3EZJ3 whole entry): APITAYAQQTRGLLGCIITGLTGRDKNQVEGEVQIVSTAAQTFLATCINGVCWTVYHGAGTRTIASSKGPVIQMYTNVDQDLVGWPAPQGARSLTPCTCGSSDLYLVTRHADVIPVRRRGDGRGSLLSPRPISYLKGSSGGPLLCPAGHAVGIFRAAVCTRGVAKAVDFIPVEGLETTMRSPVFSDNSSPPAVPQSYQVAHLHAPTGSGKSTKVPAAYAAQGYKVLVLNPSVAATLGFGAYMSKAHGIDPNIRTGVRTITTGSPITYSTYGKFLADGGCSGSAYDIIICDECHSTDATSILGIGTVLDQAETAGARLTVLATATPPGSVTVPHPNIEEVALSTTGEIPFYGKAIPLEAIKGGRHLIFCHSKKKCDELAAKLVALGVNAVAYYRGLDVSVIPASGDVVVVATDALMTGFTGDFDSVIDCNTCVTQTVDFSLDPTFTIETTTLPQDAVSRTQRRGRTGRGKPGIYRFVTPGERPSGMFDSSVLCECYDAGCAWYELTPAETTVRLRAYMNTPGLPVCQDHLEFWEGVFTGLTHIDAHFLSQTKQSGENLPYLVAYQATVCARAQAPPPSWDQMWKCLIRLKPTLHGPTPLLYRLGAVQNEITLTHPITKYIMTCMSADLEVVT
How it was run: (§1)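 Genotype 1b NS3–NS4A heterodimer at 1.5 nM, incubated 45 min at 23 °C with serially diluted inhibitor and 5 μM internally quenched fluorogenic substrate anthranilyl-DDIVPAbu[C(O)-O]-AMY(3-NO₂)TW-OH. Buffer was 50 mM Tris-HCl pH 8.0, 0.25 M sodium citrate, 0.01% n-dodecyl-β-D-maltoside, 1 mM TCEP. Stopped with 1 M MES pH 5.8; product fluorescence read at ex 320/em 405 nm. IC50 from Hill-model nonlinear fit of % inhibition.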

[1] = Inhibitory activity against hepatitis C virus (NS3 protease; set-up: species or system Hepacivirus hominis; how it was run: as §1

Row | SMILES | IC50 (NS3) [µM] | IC50 [1] [µM]
1 | C=CC1C[C@]1(NC(=O)[C@@H]1C[C@@H](Oc2cc(-c3ccccc3)nc3ccccc23)CN1C(=O)[C@@H](NC(C)=O)C(C)C)C(=O)O (some centres not stated) | 3 | –
2 | CCC[C@H](NC(=O)[C@@H]1CCCN1C(=O)[C@@H](NC(=O)[C@@H](NC(=O)[C@H](CC(=O)O)NC(=O)[C@H](CC(=O)O)NC(C)=O)[C@@H](C)CC)C(C)C)C(=O)O (Ac-DDIVP[Nva]-OH) | – | 150
3 | C=C[C@@H]1C[C@]1(NC(=O)C1CC(Oc2ccnc3ccccc23)CN1C(=O)[C@@H](NC(=O)[C@@H](NC(C)=O)C1CCCCC1)C(C)C)C(=O)O (single isomer, unassigned) | 0.11 | –
4 | CC(=O)N[C@H](C(=O)N[C@H](C(=O)N1CC(Oc2cccc(Br)c2)CC1C(=O)NC1(C(=O)O)CC1)C(C)C)C1CCCCC1 (single isomer, unassigned) | 52 | –
5 | CC(=O)N[C@H](C(=O)N[C@H](C(=O)N1CC(Oc2cccc(-c3ccccc3)c2)CC1C(=O)NC1(C(=O)O)CC1)C(C)C)C1CCCCC1 (single isomer, unassigned) | 6.2 | –
6 | CC(=O)N[C@H](C(=O)N[C@H](C(=O)N1CC(Oc2cccc(-c3cccc([N+](=O)[O-])c3)c2)CC1C(=O)NC1(C(=O)O)CC1)C(C)C)C1CCCCC1 (single isomer, unassigned) | 4 | –
7 | CC(=O)N[C@H](C(=O)N[C@H](C(=O)N1CC(Oc2ccnc3ccccc23)CC1C(=O)NC1(C(=O)O)CC1)C(C)C)C1CCCCC1 (single isomer, unassigned) | 2.2 | –
8 | C=C[C@@H]1C[C@]1(NC(=O)C1CC(Oc2cccc(-c3ccccc3)c2)CN1C(=O)[C@@H](NC(=O)[C@@H](NC(C)=O)C1CCCCC1)C(C)C)C(=O)O (single isomer, unassigned) | 0.12 | –
9 | CC(=O)N[C@H](C(=O)N[C@H](C(=O)N1CC(Oc2ccnc3cc(C(F)(F)F)ccc23)CC1C(=O)NC1(C(=O)O)CC1)C(C)C)C1CCCCC1 (single isomer, unassigned) | 8 | –
10 | CC(=O)N[C@H](C(=O)N[C@H](C(=O)N1CC(OCc2cccc3ccccc23)CC1C(=O)NC1(C(=O)O)CC1)C(C)C)C1CCCCC1 (single isomer, unassigned) | 4 | –
11 | CC(=O)N[C@H](C(=O)N[C@H](C(=O)N1CC(Oc2cc(-c3ccccc3)nc3ccccc23)CC1C(=O)NC1(C(=O)O)CC1)C(C)C)C1CCCCC1 (single isomer, unassigned) | 0.37 | –
12 | C=C[C@@H]1C[C@]1(NC(=O)C1CC(Oc2cc(-c3ccccc3)nc3ccccc23)CN1C(=O)[C@@H](NC(=O)[C@@H](NC(C)=O)C1CCCCC1)C(C)C)C(=O)O (single isomer, unassigned) | 0.013 | –
